Key:
synaptophysin = test: Synaptophysin levels in striatum of hA53T tg mice; format: in vivo; conditions: 30 mg/kg
Outline: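 hA53T tg mice, 7 mo old, were given 30 mg/kg or vehicle by oral gavage for 20 d. Striatal homogenate (~20 µg) was reduced with β-mercaptoethanol, heated to 90°C for 5 min, run on 10% SDS-PAGE and blotted to nitrocellulose. Synaptophysin densitometry was normalised to GAPDH or β-actin and expressed as percentage of vehicle.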

α-synuclein [1] = target: T1, α-synuclein (Homo sapiens, UniProt P37840); test: α-Synuclein amyloid fibril formation; format: biochemical; conditions: unpublished data
[2] = system: low copy mice overexpressing human G93A SOD1; conditions: ref Soon et al., 2011, cited from earlier work
[3] = system: MPTP-lesioned C57BL/6 mice; test: Pole test, MPTP-lesioned wild-type mice; format: in vivo
Outline: (§1)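 Oral gavage of 15 or 30 mg/kg test compound or suspension vehicle began 1 d post-lesion. Saline sham-lesioned controls received vehicle. Pole test (Tturn, Ttotal) was run after 19 d of treatment.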

[4] = system: hA53T α-synuclein tg mice; test: Pole test, hA53T α-synuclein tg mice; format: in vivo; conditions: 30 mg/kg
[5] = system: MPTP-lesioned C57BL/6 mice; test: Stereological SNpc neuron counts, MPTP-lesioned wild-type mice; format: in vivo; conditions: for increase in number of SNpc neurons vs vehicle-treated MPTP-lesioned mice: started 1 d after lesion, 20 d
α-synuclein [6] = test: α-Synuclein levels, hA53T α-synuclein tg mice not MPTP-lesioned; format: in vivo; conditions: unpublished data
TH = TH levels in SNpc of MPTP-lesioned mice; format: in vivo
Outline: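 MPTP lesion: four i.p. doses of 10 mg/kg at 2-h intervals; 15 or 30 mg/kg oral gavage from the next day. For TH immunostaining, 30 µm coronal SNpc sections were post-fixed in 4% PFA and boiled in citrate buffer (pH 6.0). They were blocked with normal goat serum and incubated overnight at room temperature with rabbit anti-TH 1:3000, then HRP secondary for 2 h and DAB. Western blots were normalised to GAPDH or β-actin.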

[7] = system: hA53T tg mice lesioned with MPTP; test: Stereological SNpc neuron counts, MPTP-lesioned hA53T tg mice; format: in vivo; conditions: 30 mg/kg
Outline: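 MPTP was given i.p. as four 10 mg/kg doses at 2-h intervals. Groups: 4-mo-old female C57BL/6 mice and 7-mo-old hA53T α-synuclein tg mice, equal sexes. From 1 d post-lesion, mice got 15 or 30 mg/kg test compound or suspension vehicle by oral gavage for […]; saline sham-lesioned controls got vehicle. Perfused brains, right hemisphere fixed in 4% paraformaldehyde; Nissl-stained SNpc counted stereologically (45 × 35 µm frame).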

[8] = system: 6-OHDA-lesioned C57BL/6 mice; test: Amphetamine-induced rotation, 6-OHDA model; format: in vivo; conditions: 30 mg/kg, 6-OHDA-lesioned mice
Outline: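 Partial 6-OHDA lesion: 2 µl injected into the right substantia nigra of 2-mo-old C57BL/6 mice, 3.0 mm AP, 1.1 mm lateral, 4.7 mm DV from bregma. Amphetamine-induced rotation was tested 3 d post-lesion, before dosing, to confirm lesion size. Mice were randomised to test compound or vehicle for 18 d, then rotation was retested.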

[9] = system: hA53T tg mice lesioned with MPTP; test: Pole test, MPTP-lesioned hA53T tg mice; format: in vivo
Outline: as §1

MPTP-lesioned mice = test: Dopamine measurement of mouse striatum; format: in vivo; conditions: 30 mg/kg
Outline: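 MPTP lesion: four i.p. doses of 10 mg/kg at 2-h intervals. Starting the next day, mice received 30 mg/kg test compound or suspension vehicle by oral gavage. Right striatum was homogenised by pulse sonication in 0.4 M perchloric acid with 0.15% sodium metabisulfite and 0.05% EDTA disodium salt for dopamine measurement.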

SNCA = SNCA gene expression by qPCR, MPTP-lesioned WT mice; format: in vivo
[10] = Rat pharmacokinetic study; format: in vivo, Sprague Dawley rats
Outline: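 Fasted male Sprague Dawley rats (6–8 wk, ~280 g) received 20 mg/kg by oral gavage as a 6 mg/ml suspension (n = 3). Another group (n = 3) got 5 mg/kg by i.v. jugular-cannula infusion at 0.05 ml/min, as a 3 mg/ml solution in 20% DMSO/80% propylene glycol. Serial blood was taken to 24 h; plasma was acetonitrile-precipitated and analysed by LC-MS.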

[11] = Time-dependent degradation of ONOO^− monitored by UV-visible spectroscopy; format: biochemical; conditions: Cu^II(atsm) at 10 µM; ONOO^− in high pH solution (alone 53 ± 3 min)
[12] = system: hA53T α-synuclein tg mice; test: Stereological nigral cell counts, hA53T α-synuclein tg mice; format: in vivo; conditions: 30 mg/kg, 20 d
Outline: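 hA53T α-synuclein tg mice and C57BL/6 x C3H background controls, 7 mo old, equal sexes, received 30 mg/kg test compound or suspension vehicle by oral gavage for 20 d. The right hemisphere of PBS-perfused brains was fixed overnight in 4% paraformaldehyde at 4°C. Nissl-stained nigral neurons were counted stereologically using a 45 µm × 35 µm unbiased counting frame.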

α-synuclein [13] = test: α-Synuclein levels in SNpc, MPTP-lesioned hA53T α-synuclein tg mice; format: in vivo
Outline: (§2)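 MPTP lesion: four i.p. doses of 10 mg/kg at 2-h intervals. Test compound (15 or 30 mg/kg) or vehicle was given by oral gavage from the next day for 21 d. Brain homogenate (~20 µg) was reduced, heated to 90°C for 5 min, run on 10% SDS-PAGE and blotted to nitrocellulose. Densitometry was normalised to GAPDH or β-actin and expressed as percentage of vehicle.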

α-synuclein [14] = test: α-Synuclein levels in SNpc, MPTP-lesioned wild-type mice; format: in vivo
Outline: as §2

[15] = system: 6-OHDA-lesioned C57BL/6 mice; test: Stereological SNpc neuron counts, 6-OHDA-lesioned mice; format: in vivo; conditions: 30 mg/kg, started 3 d after 6-OHDA lesion, 20 d
Outline: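 6-OHDA lesion in the right substantia nigra of 2-mo-old C57BL/6 mice; dosing started 3 d post-lesion. Mice were perfused with cold PBS. The right hemisphere was fixed overnight in 4% paraformaldehyde in 0.1 M phosphate buffer at 4°C. Nissl-stained SNpc neurons were counted stereologically with an unbiased 45 µm × 35 µm counting frame.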

[16] = Mouse pharmacokinetic and brain uptake study; format: in vivo, C57BL/6 mice
Outline: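 Male C57BL/6 mice, 11 wk old, got a single 30 mg/kg oral gavage dose (7.5 mg/ml suspension in standard suspension vehicle). Plasma and brain were sampled at time points up to 24 h, n = 3 per point, under pentobarbitone anaesthesia. Samples were acetonitrile-precipitated and quantified against matrix-matched standards. Quantitation limits: 5 ng/ml plasma, 10 ng/g brain. Brain/plasma ratio taken from AUC0-6h.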

[17] = system: differentiated SH-SY5Y cells; test: MTS cell viability, SIN-1–induced toxicity; format: cell-based, human; conditions: added to cell culture 5 min after SIN-1; unpublished data
α-synuclein [18] = target: T1, α-synuclein; test: 2D [1H,15N] HSQC NMR titration of 15N-labeled α-synuclein; format: binding; conditions: increasing concentrations titrated in
VMAT2 [19] = test: VMAT2 microPET imaging with 18F-AV133, MPTP-lesioned 18-mo-old mice; format: in vivo; conditions: 18 mo MPTP-lesioned mice, 30 mg/kg
Outline: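 Female B6C3H x HeJ mice, 18 mo old, had baseline VMAT2 microPET: 500 µCi 18F-AV-133 by tail vein, imaged for 30 min. They were then lesioned with 4 × 10 mg/kg MPTP. Treatment at 30 mg/kg or vehicle began the following day and ran 21 d, after which microPET imaging was repeated.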

[20] = system: hA53T α-synuclein tg mice; test: Novel object recognition; format: in vivo; conditions: 30 mg/kg for 20 d
Outline: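 hA53T α-synuclein tg mice, 7 mo old, equal sexes, received 30 mg/kg test compound or vehicle by oral gavage for 20 d. Novel object test with Lego blocks: 10-min training with two objects, 1-h delay, then one familiar object replaced by a novel 1.5 × 1.5 × 2.0 cm object. Index = time with novel object / time with familiar object.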

[21] = system: hA53T α-synuclein tg mice; test: Y-maze test, hA53T tg mice; format: in vivo; conditions: 30 mg/kg, vehicle-treated 30%
[22] = system: differentiated SH-SY5Y cells; test: 3-NT levels in cell media by ELISA after SIN-1; format: cell-based, human; conditions: 40 µM pretreatment before SIN-1
Outline: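 Human SH-SY5Y cells were differentiated with 10 µM retinoic acid in 1.5% FCS medium for 3 d, then given fresh medium for another 3 d. Cells were preincubated with test compound (10, 20, 40 µM) for 5 min, then exposed to 3 mM SIN-1 for 90 min. Media were coated in pH 9.6 carbonate buffer for ELISA at 22°C: rabbit […] 1:2000, HRP secondary, TMB, A450.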

VMAT2 [23] = test: VMAT2 levels in MPTP-lesioned mice; format: in vivo; conditions: for increase in VMAT2 levels: 3–4-mo-old MPTP-lesioned mice
Outline: as §2

[24] = Overt toxicity observation in animal studies; format: in vivo; conditions: studies of this paper and a longer term 12-mo trial in wild-type animals
[25] = single oral 20 mg/kg, male Sprague Dawley rats
[26] = single oral 30 mg/kg, C57BL/6 mice

## CN=C([S-])N/N=C(C)/C(C)=N/NC([S-])=NC.[Cu+2] [Cu^II(atsm), copper(II)diacetylbis(N(4)-methylthiosemicarbazonato)]
synaptophysin
  increase in synaptophysin levels vs vehicle-treated tg mice: 31%
α-synuclein [1]
  inhibition of formation of α-synuclein fibrils: did not inhibit the formation of α-synuclein fibrils
[2]; pre- and postsymptomatic treatment regimes
  motor phenotype in ALS tg mouse model: successful in rescuing the motor phenotype
[2]
  survival in ALS tg mouse model: increased survival rates
[3]; 15 mg/kg
  decrease of Tturn and Ttotal times: did not reach statistical significance
[3]; 30 mg/kg
  faster Ttotal (pole test) vs MPTP-lesioned vehicle: 2.2 s
  faster Tturn (pole test) vs MPTP-lesioned vehicle: 1.5 s
[3]; nonlesioned wild-type mice
  effect on motor performance of nonlesioned wild-type mice: no effect
[4]
  improvement in Ttotal times: not statistically significant
[4]; vehicle 3.9 ± 0.5 s
  Tturn (pole test): 1.1 ± 0.3 s
[5]; 15 mg/kg oral gavage
  increase in number of SNpc neurons vs vehicle-treated MPTP-lesioned mice: 43%
[5]; 30 mg/kg oral gavage
  increase in number of SNpc neurons vs vehicle-treated MPTP-lesioned mice: 61%
[5]; nonlesioned wild-type mice
  effect on cell numbers of nonlesioned wild-type mice: no effect
α-synuclein [6]
  α-synuclein levels vs vehicle treatment: did not lead to any significant differences
TH
  TH mRNA transcript levels (qPCR, SNpc): rescued
TH; 15 mg/kg
  increase in TH levels (Western blot): 42%
TH; 30 mg/kg
  increase in TH levels (Western blot): 45%
TH; either 15 or 30 mg/kg
  immunostaining of TH in SNpc: increased immunostaining
[7]
  increase of SNpc neurons: 15%
[8]
  reduction in amphetamine-induced rotational behavior vs controls: 45%
[9]
  improvement in Ttotal: 37%
  improvement in Tturn: 49%
[9]; vehicle 2.4 ± 0.4 s
  Tturn (pole test): 1.2 ± 0.1 s
[9]; vehicle 6.1 ± 0.8 s
  Ttotal (pole test): 3.9 ± 0.2 s
MPTP-lesioned mice
  increase in dopamine levels vs untreated MPTP-lesioned animals: 122%
SNCA
  SNCA gene regulation (qPCR): recovered to levels of unlesioned WT mice
[10]; oral 20 mg/kg vs intravenous 5 mg/kg, rats
  apparent oral bioavailability: 53 ± 5%
[10]; [25]
  Tmax: 10 h
  elimination half-life: 3.1 ± 0.4 h
[10]; single oral 20 mg/kg, male Sprague Dawley rats, plasma
  Cmax: 488.1 ± 67.0 ng/mL
[11]
  ONOO^− half-life: ~0.193 ± 0.0083 h
[12]
  increase in total nigral cells: 14%
α-synuclein [13]; MPTP-lesioned hA53T tg mice
  reduction in α-synuclein monomer levels: 12%
α-synuclein [13]; MPTP-lesioned hA53T α-synuclein tg mice
  α-synuclein dimers, % of control-treated: 83%
α-synuclein [14]
  α-synuclein dimers, % of control-treated: 76%
  α-synuclein monomer levels: no changes
[15]
  increase in number of SNpc dopaminergic neurons: 26%
[16]; based on Cmax levels, oral 30 mg/kg mice
  maximum concentration of the compound in the brain: ~0.6 µM
[16]; [26]
  brain Cmax: 198 ± 61 ng/mL
  brain Tmax: 2 h
  brain/plasma ratio (AUC0-6h): 0.32
  plasma Cmax: 591 ± 203 ng/mL
  plasma Tmax: 1 h
[16]; single oral 30 mg/kg, C57BL/6 mice, plasma
  apparent elimination half-life: ~3.3 h
[17]
  protective effect in posttreatment paradigm: no protective effect was observed
α-synuclein [18]
  direct interaction between α-synuclein and compound (HSQC spectra): no direct interaction
VMAT2 [19]
  increase in 18F-AV133 ligand binding vs vehicle control lesioned mice: 142%
[20]
  increase in interactions with the novel object vs vehicle-treated mice: 73%
[21]
  mean novel arm entries (Y-maze): 42%
[22]
  reduction in nitrotyrosine (3-NT) levels: 51%
VMAT2 [23]; 15 mg/kg
  increase in VMAT2 levels: 13%
VMAT2 [23]; 30 mg/kg
  increase in VMAT2 levels: 12%
VMAT2 [23]; MPTP-lesioned animals
  VMAT2 transcripts (qPCR, SNpc): levels were restored to those similar to the wild-type animals
VMAT2 [23]; older (18 mo) MPTP-lesioned mice
  increase in VMAT2 protein levels in striatum (Western blot): 60%
[24]
  overt toxicity: No overt toxicity

— publication PMC3328361 (The Journal of Experimental Medicine, 2012)
